Assay results collected from several papers.
Each line is one published result; the experiments were not run side by side.
RET: Proto-oncogene tyrosine-protein kinase receptor Ret (RET, Homo sapiens, UniProt P07949)
BAZ2A bromodomain: Bromodomain adjacent to zinc finger domain protein 2A, bromodomain (BAZ2A, Homo sapiens, UniProt Q9UIF9)
Nos2: Nitric oxide synthase, inducible (Nos2, Mus musculus, UniProt P29477)
CIT: Citron Rho-interacting kinase (CIT, Homo sapiens, UniProt O14578)
ASH1L: Histone-lysine N-methyltransferase ASH1L (ASH1L, Homo sapiens, UniProt Q9NR48)

The activity vs control of `N#Cc1ccc(/C=C/CN(CC[C@H](N)C(=O)O)C[C@H]2O[C@@H](n3cnc4c(N)ncnc43)[C@H](O)[C@@H]2O)cc1` is reported as 96% (Phenylethanolamine N-methyltransferase (PNMT, Homo sapiens, UniProt P11086); enzyme activity; inhibitor; 1 µM).
For `COCC(=O)Nc1cc(C(=O)N(C)CCc2c(C)n[nH]c2C)c2c(c1)ncn2Cc1ccc(F)cc1`, the remaining activity was 118% (RET; enzyme activity; inhibitor; radiometric; 0.1 µM).
With `Cn1cncc1C1=CN(c2ncnc3[nH]cnc23)CCS1` the inhibition was 92.9% (Serine/threonine-protein kinase LATS2 (LATS2, Homo sapiens, UniProt Q9NRM7); enzyme activity; inhibitor; radiometric; 2 µM).
With `O=C(Nc1ccc(NC(=O)c2ccco2)cc1C(F)(F)F)Nc1ccc(NC(=O)c2ccco2)cc1C(F)(F)F` the remaining activity was 123% (RET; enzyme activity; inhibitor; radiometric; 0.1 µM).
`CCCOc1ccc(OC)c(F)c1C(=O)c1ccc(C(=O)N[C@@H]2CNC[C@H]2NC(=O)c2ccc3[nH]ncc3c2)cc1` has a remaining activity of 41% (RET; enzyme activity; inhibitor; 0.75 µM).
With `NS(=O)(=O)c1ccc(Nc2nc(-c3ccc(F)cc3)c3ccccc3n2)cc1` the remaining binding was 71% (BAZ2A bromodomain; binding; competition with immobilised ligand; 1 µM).
With `CC(C)[C@@H]1NC(=O)[C@@H]2CCCN2C(=O)[C@H](Cc2ccccc2)NC(=O)CSC[C@@H](C(=O)N[C@@H](Cc2ccc(O)cc2)C(N)=O)NC(=O)[C@H](Cc2c[nH]c3ccccc23)NC(=O)[C@H](CCCCN)NC(=O)[C@H](Cc2ccccc2)N(C)C(=O)[C@H](Cc2ccccc2)NC1=O` the kon was 71000 M⁻¹ s⁻¹ (Stimulator of interferon genes protein (STING1, Homo sapiens, UniProt Q86WV6, H232R); binding; SPR).
For `CCN(c1cc(C#CCN2CCOCC2)cc(C(=O)NCc2c(C)cc(C)[nH]c2=O)c1C)[C@H]1CC[C@H](N(C)CCOC)CC1`, the inhibition was 98% (Histone-lysine N-methyltransferase EZH1 (EZH1, Homo sapiens, UniProt Q92800); enzyme activity; inhibitor; 1 µM).
`CCn1cc(C(=O)Nc2cccc(O)c2)c(=O)c2cc(F)c(N3CCN(C(C)=O)CC3)cc21` has a remaining activity of 90.9% (RET; enzyme activity; inhibitor; radiometric; 0.1 µM).
`Cc1nc(O)nc(O)c1C` gave an inhibition of > 40% (Nos2; enzyme activity; inhibitor; 1 mM).
`Cc1ccc(Nc2nc(N3CCN(C(=O)c4ccco4)CC3)nc3[nH]ncc23)cc1` has a remaining activity of 99.9% (RET; enzyme activity; inhibitor; radiometric; 10 µM).
`Cc1ccc(C(=O)Nc2ccc(CN3CCN(C)CC3)c(C(F)(F)F)c2)cc1C#Cc1cnc2cccnn12` gave a remaining activity of 64% (CIT; enzyme activity; inhibitor; 23.5 nM).
The remaining activity of `CC(=O)c1cccc(NC(=O)Nc2cc3c(cc2Oc2ccccc2)n(C)c(=O)n3C)c1` is reported as 104% (RET; enzyme activity; inhibitor; radiometric; 0.1 µM).
With `Oc1ccc(-c2nc(-c3ccncc3)c(-c3ccc(F)cc3)[nH]2)cc1` the ΔTm was 0.27 °C (ASH1L; thermal stability; DSF; 10 µM).
The remaining activity of `COCC(=O)Nc1cc(C(=O)NCCc2cnn(C)c2)cc2ncn(CCc3ccccc3)c12` is reported as 109% (RET; enzyme activity; inhibitor; radiometric; 10 µM).
`O=C(NCCCNc1nc(Nc2cccc(NC(=O)N3CCCC3)c2)ncc1I)c1cccs1` gave a remaining activity of 2% (MAP/microtubule affinity-regulating kinase 4 (MARK4, Homo sapiens, UniProt Q96L34); enzyme activity; inhibitor; radiometric; 1 µM).
For `COc1ccccc1NC(=O)Nc1ccc2nc(NC(=O)c3ccccc3)sc2c1`, the remaining activity was 113% (RET; enzyme activity; inhibitor; radiometric; 0.1 µM).
With `C=C(F)[C@](N)(CCCCN)C(=O)O` the KI (inactivation) was 620 µM (Lysine decarboxylase (Hafnia alvei, UniProt P05033); enzyme activity; inhibitor; absorbance).
`COc1cc2ncnc(Nc3ccc(Oc4ccccc4)c(C)c3C)c2cc1OC` has an inhibition of 3% (Tyrosine-protein kinase JAK2 (JAK2, Homo sapiens, UniProt O60674); enzyme activity; inhibitor; 1 µM).
`O=C(CCCCCCCCc1ccc(O)cc1)c1c(O)cccc1O` gave an inhibition of 93.5% (Bifunctional epoxide hydrolase 2 (EPHX2, Homo sapiens, UniProt P34913); enzyme activity; inhibitor; fluorescence; 100 µM).
For `CC/C(=N\NC(=O)NCc1cccc(O)c1)c1ccc(O)c(C)c1O`, the inhibition was -4.1% (CIT; enzyme activity; inhibitor; 0.1 µM).
The ΔTm of `Cc1cnc(Nc2ccc(OCCN3CCCC3)cc2)nc1Nc1cccc(S(=O)(=O)NC(C)(C)C)c1` is reported as -0.11 °C (BAZ2A bromodomain; thermal stability; DSF; 10 µM).
`O=C(O)c1ncccc1O` gave an inhibition of > 40% (Nos2; enzyme activity; inhibitor; 1 mM).
For `COc1ccc(OC)c(NC(=O)Nc2cc(OC)c3nc(NC(=O)c4ccccc4)sc3c2)c1`, the remaining activity was 94.4% (RET; enzyme activity; inhibitor; radiometric; 10 µM).
With `Cc1nn(C)c2ncc(C(=O)NC(=O)Nc3ccc(F)c(C(F)(F)F)c3)cc12` the inhibition was < 10% (C-C chemokine receptor type 4 (CCR4, Homo sapiens, UniProt P51679); ligand displacement; radioligand; 10 µM).
With `C[S+]([O-])c1ccc(-c2nc(-c3ccncc3)c(-c3ccc(F)cc3)[nH]2)cc1` (stereo not shown) the ΔTm was 0.31 °C (ASH1L; thermal stability; DSF; 10 µM).
`Nc1ncnc2occ(-c3ccc(NC(=O)Nc4cc(C(F)(F)F)ccc4F)cc3)c12` gave a remaining signal of 24% (Phosphatidylinositol 5-phosphate 4-kinase type-2 gamma (PIP4K2C, Homo sapiens, UniProt Q8TBX8); cell-free assay; 20 µM).
`Cc1cc2c(cc1N1C(=O)c3cccc4c(Cl)ccc(c34)C1=O)n(C)c(=O)n2C` gave a ΔTm of 1.2 °C (ASH1L; thermal stability; DSF; 10 µM).
